Consider three molecules from ChEMBL document CHEMBL1148714, “Design, synthesis, and in vivo SAR of a novel series of pyrazolines as potent selective androgen receptor modulators” (2007).

A value given as a limit tells only on which side of the number the result lay.

The species named for assay [1] is Rattus norvegicus. Kind of assay: Stimulation of levator ani muscle weight in castrated immature Sprague-Dawley rat. In kind it is functional. Put shortly:
(§1)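 Immature (~50 g) castrated male Sprague Dawley rats given oral doses once daily at 0.1, 0.3, 1, 3 mg/day. Ventral prostate and levator ani wet weights adjusted to body weight. % stimulation uses vehicle = 0% and testosterone-treated (1 mg/day) group = 100%; ED50 derived from the four-point dose series. n = 3/group.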

Assay [2] is filed under the species Rattus norvegicus. Kind of assay: Stimulation of levator ani muscle weight in castrated immature Sprague-Dawley rat at 3 mg/day. Type of assay: functional. Put shortly:
as §1

The species entered for assay [3] is Rattus norvegicus. The assay is described as follows: Stimulation of prostate weight in castrated immature Sprague-Dawley rat at 3 mg/day. Type of assay: functional, Prostate gland. Put shortly: as §1
Assay [4] is filed under the species Rattus norvegicus. The assay is described as follows: Stimulation of prostate weight in castrated immature Sprague-Dawley rat. Type of assay: functional, Prostate gland. The gist of the method:
as §1

For assay [5], the species on record is Rattus norvegicus. Kind of assay: Inhibition of prostate weight in castrated immature male Sprague-Dawley rat at 2 mg/day relative to control. Type of assay: functional, Prostate gland. The gist of the method: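 Immature (~50 g) castrated male Sprague Dawley rats; test article orally at 2 mg/day once daily for 5 days, with testosterone propionate 0.1 mg/day s.c. in sesame oil. Ventral prostate wet weight taken on day 6 after CO2 euthanasia, adjusted to body weight. Inhibition given as % of testosterone-enhanced weight, vehicle group = 100% and testosterone-alone group = 0%. n = 3/group.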

Assay [6] deals with Rattus norvegicus. Kind of assay: Inhibition of prostate weight in intact Sprague-Dawley rat at 30 mg/kg relative to control. Type of assay: functional. Particulars: Prostate gland.
The test system of assay [7] is Rattus norvegicus. Kind of assay: Stimulation of prostate weight in castrated Sprague-Dawley rat at 30 mg/kg. In kind it is functional, Prostate gland. Put shortly: (§2)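 Mature (150–200 g) castrated male Sprague Dawley rats dosed by oral gavage once daily for 14 days in 20% cyclodextrin or 0.5% methylcellulose. Five-point doses: 0.3, 1, 3, 10, 30 mg/kg. Testosterone propionate reference given at 5 mg/kg s.c. in sesame oil. Ventral prostate and levator ani wet weights taken on day 15, adjusted to body weight. % stimulation uses vehicle = 0% and testosterone = 100%; ED50 derived from the doses. n = 3.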

The species entered for assay [8] is Rattus norvegicus. Kind of assay: Stimulation of prostate weight in castrated Sprague-Dawley rat. In kind it is functional. Conditions: Prostate gland. The gist of the method:
as §2

Assay [9] is filed under the species Rattus norvegicus. Kind of assay: Stimulation of levator ani muscle weight in castrated Sprague-Dawley rat. Type of assay: functional. Put shortly:
as §2

The test system of assay [10] is Rattus norvegicus. The assay is described as follows: Stimulation of levator ani muscle weight in castrated Sprague-Dawley rat at 30 mg/kg. In kind it is functional. The gist of the method: as §2
For assay [11], the system named is Rattus norvegicus. Kind of assay: Stimulation of levator ani muscle weight in castrated immature Sprague-Dawley rat at 1 mg/day, sc. Type of assay: functional.
Assay [12] concerns Rattus norvegicus. Kind of assay: Stimulation of prostate weight in castrated immature Sprague-Dawley rat at 1 mg/day, sc. In kind it is functional, Prostate gland.

As to `C[C@@]1(C(=O)Nc2ccc(C#N)c(C(F)(F)F)c2)CC(C(F)(F)F)=NN1`, the ED50 in assay [1] is 0.11 mg/day; in assay [4], 0.76 mg/day; in assay [8] it was > 30 mg/kg; in assay [9] it was 3.8 mg/kg. Also, the Activity in [2] amounted to 90%; in [3] it was 51%; in assay [7], 46%; in assay [10], 120%. The Inhibition – broadly, the change of the read-out against control, counted positive when it falls – in [5] was found to be 40%. At 30 mg/kg the inhibition in vivo in assay [6] was 33%.
On to `C[C@]1(C(=O)Nc2ccc(C#N)c(C(F)(F)F)c2)CC(C(F)(F)F)=NN1`, for which the ED50 is 0.86 mg/day in assay [1], 0.94 mg/day in [4], > 30 mg/kg in assay [8] and > 30 mg/kg in assay [9]. In addition, the Activity is on record as 49% in assay [2], 29% in [3], 4% in assay [7] and 9% in assay [10]. Also, the Inhibition in [5] is listed as 22%. Moreover, at 30 mg/kg the inhibition in vivo in assay [6] was 25%.
For `CCC(=O)O[C@H]1CC[C@H]2[C@@H]3CCC4=CC(=O)CC[C@]4(C)[C@H]3CC[C@]12C` [TESTOSTERONE PROPIONATE], the ED50 in [1] is 0.1 mg/day; in assay [4] it was 0.1 mg/day; in assay [8], 0.25 mg/kg; in assay [9], 0.17 mg/kg. For the same molecule, the Activity in assay [11] and in [12] was 100% throughout.
